This is an account of results in the array DNA melting data of Ke et al. (doi:10.1101/2024.01.08.574731).

Data set [1] in a line: melting temperature; fluorescence melt of hairpins on a sequencing array, two-state fit, raised by 9.35 °C to match UV melts. The following applies: sodium 0.088 M. The gist of the method: (§1)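 Melting temperature and folding enthalpy were derived from bootstrapped two-state fits. The fitted temperatures were raised by 9.35 °C to agree with UV melts, and four replicates were combined by inverse variance. The underlying data were Cy3 fluorescence images of library hairpins, with annealed Cy3 and quencher oligos, on a sequenced MiSeq flow cell in 50 mM Na-HEPES pH 8.0, 25 mM NaCl, taken in 2.5 °C steps up to 60 °C, normalised to pre-quench Cy3 and to control constructs.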

The nature of data set [2]: folding enthalpy; higher = less favourable; fluorescence melt of hairpins on a sequencing array, two-state fit. The following applies: sodium 0.088 M. The essentials:
as §1

For the sequence GCAAGAACGAAAGTTTGC (((..(((....)))))), the Tm in data set [1] was found to be 42.7 °C. Also, the folding enthalpy in data set [2] is -22.5 kcal/mol.
For GGTGCGACGAAAGTCACC (((..(((....)))))), the Tm in data set [1] stood at 42.5 °C. The folding enthalpy in data set [2] is -16.5 kcal/mol.
As for GCTCATGGAAACATGAGC (((((((....))))))), the Tm in data set [1] is 67.6 °C. Further, the folding enthalpy in data set [2] was -33 kcal/mol.
The matching figures for GGGTCTGGAAACAGGCTC (.(.(((....))).).): 39.9 °C and -23.2 kcal/mol.
For GTCACCGAAAGGTCTGAC ((((((....)))..))), in that order: 33.7 °C and -15.2 kcal/mol.
The matching figures for GTATTGGGAAACCAATGC (.(((((....))))).): 44.3 °C and -26.9 kcal/mol.
Regarding GCGGACGTCCGC ((((....)))), the Tm in data set [1] was found to be 60.8 °C. Moreover, in data set [2], the folding enthalpy is -53.7 kcal/mol.
The matching figures for GCGATGCGAAAGCACTGC ((..(((....)))..)): 45.2 °C and -19.1 kcal/mol.
For GGCATCGGAAACGACGCC (((.(((....))).))), in that order: 52.3 °C and -42.1 kcal/mol.
As to GTATCAGGAAACTGGTAC (((.(((....))).))), the Tm in data set [1] amounted to 43.5 °C. Besides, in data set [2], the folding enthalpy is -29.5 kcal/mol.
With GCTCGCTCGAAAGAGAGC (((..(((....)))))), in data set [1], the Tm was determined as 48.6 °C. In addition, the folding enthalpy in data set [2] was -20.8 kcal/mol.
For the sequence GTTATTGGAAACGATAAC (((((.(....).))))), the Tm in data set [1] is 38.7 °C. Further, the folding enthalpy in data set [2] is -21.5 kcal/mol.
Regarding GACAGCGAAAGCTGAGTC ((((((....)))..))), the Tm in data set [1] was determined as 39.2 °C. Besides, the folding enthalpy in data set [2] is -8.14 kcal/mol.
For GCTCTACCGAAAGGTAGC (((..(((....)))))), in that order: 31.3 °C and -9.29 kcal/mol.
For GTAACTCGAAAGAGCTAC (((.(((....))).))), in that order: 41.9 °C and -29.2 kcal/mol.
Take GCCTCGCGAAAGCGACGC ((.((((....)))).)): the Tm in data set [1] was 52.6 °C. Further, the folding enthalpy in data set [2] is -16.5 kcal/mol.
For the sequence GATTTGCGAAAGCAATC (((.(((....)))))), the Tm in data set [1] is 40.3 °C. Also, the folding enthalpy in data set [2] was -12.6 kcal/mol.
For GCGAAACGAAAGTTCGC (((.(((....)))))), in that order: 62.7 °C and -32.9 kcal/mol.
For GGAAACGAAAGTTTCTCC ((((((....)))..))), in that order: 45.9 °C and -13.8 kcal/mol.
Turning to GTCATCTCGAAAGAGGAC (((..(((....)))))), the Tm in data set [1] came to 39.4 °C. For the same sequence, in data set [2], the folding enthalpy is -20.9 kcal/mol.
Take GATCCCAACTGGGATC ((((((....)))))): in data set [1], the Tm came out at 63.4 °C. In addition, the folding enthalpy in data set [2] is -39.5 kcal/mol.
As for GATCTCAAGGAGATC ((((((...)))))), in data set [1], the Tm is 54.2 °C. In addition, the folding enthalpy in data set [2] was -37.4 kcal/mol.
For GATCAAGCAATTGATC ((((((....)))))), in that order: 48.8 °C and -34.1 kcal/mol.
For GCCTTGCGAAAGCACAGC ((..(((....)))..)), in that order: 45.1 °C and -7.49 kcal/mol.
For GCTGTGCGAAAGCTTAGC (((..((....))..))), in data set [1], the Tm turned out to be 41.9 °C. For the same sequence, the folding enthalpy in data set [2] is -22.5 kcal/mol.
The matching figures for GATCAGTTTTCTGATC ((((((....)))))): 52.3 °C and -30.5 kcal/mol.
The matching figures for GGTCTCGAAAGAGTGACC ((((((....)))..))): 39.8 °C and -24.5 kcal/mol.
For GTTTACGAAAGTATAAC ((((((....))).))), in that order: 32.4 °C and -12.8 kcal/mol.
Take GATCTTCACCAAGATC ((((((....)))))): the Tm in data set [1] was 41.9 °C. Besides, the folding enthalpy in data set [2] is -35.5 kcal/mol.
Regarding GGTACGGGAAACCGTACC (((((((....))))))), in data set [1], the Tm is 67.8 °C. Further, the folding enthalpy in data set [2] is -33.4 kcal/mol.
Take CGGATCGGAAACGAGCCG (((.(((....))).))): the Tm in data set [1] came to 65.4 °C. The folding enthalpy in data set [2] was -47.4 kcal/mol.
As to GATCGCCCTGCGATC ((((((...)))))), the Tm in data set [1] was 67.8 °C. Also, the folding enthalpy in data set [2] is -32 kcal/mol.
For GCCAGGGGAAACCCTAGC ((.((((....)))).)), in that order: 41 °C and -22.8 kcal/mol.
Turning to GCACATCGAAAGATATGC (((.(((....))).))), in data set [1], the Tm was found to be 42.9 °C. In addition, the folding enthalpy in data set [2] is -30.2 kcal/mol.
Turning to GGTCACCGAAAGGTTACC (((.(((....))).))), in data set [1], the Tm came out at 50.1 °C. Moreover, the folding enthalpy in data set [2] was -27.2 kcal/mol.
Regarding GCTCCCGAAAGGGACAGC ((((((....)))..))), the Tm in data set [1] turned out to be 44.7 °C. In addition, the folding enthalpy in data set [2] is -12.6 kcal/mol.
As for GCTTGCGAAAGCAAAAGC ((((((....)))..))), in data set [1], the Tm came to 52.8 °C. In data set [2], the folding enthalpy is -17.8 kcal/mol.
